For eight compounds, IC50 results are on record in ChEMBL document CHEMBL1144735, “Design, synthesis, and evaluation of trifluoromethyl ketones as inhibitors of SARS-CoV 3CL protease” (Bioorg Med Chem, 2008).

pIC50: −log10 of the molar value.

In the test the target is Replicase polyprotein 1a (Severe acute respiratory syndrome-related coronavirus, UniProt P0C6U8). The experiment in a line: Inhibition of SARS-CoV 3CL protease. Put shortly: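 Purified SARS-CoV 3CL protease (50 nM) with 6 μM fluorogenic substrate peptide in 20 mM Bis–Tris pH 7.0 at 25 °C. Initial velocities were read across inhibitor concentrations and fitted for IC50.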
As to `CCCCCCCCCC(=O)N[C@@H](CC(C)C)C(=O)NC(Cc1ccccc1)C(=O)C(F)(F)F` (mixture of isomers), the pIC50 was 4.30.
In the case of `CCCCCCCCC(=O)N[C@@H](CC(C)C)C(=O)NC(Cc1ccccc1)C(=O)C(F)(F)F` (stereo partly drawn) it was < 4.30; in that of `CC(C)C[C@H](NC(=O)[C@@H](NC(=O)[C@H](C)NC(=O)OCc1ccccc1)C(C)C)C(=O)N[C@@H](Cc1ccccc1)C(=O)C(F)(F)F` (mixture of isomers), 5.00; in that of `O=C(N[C@@H](Cc1ccccc1)C(=O)NC(Cc1ccccc1)C(=O)C(F)(F)F)OCc1ccccc1` (mixture of isomers), 4.70.
Consider `C[C@H](NC(=O)[C@@H](N)CCC(=O)O)C(=O)NCC(=O)C(F)(F)F`, for which the pIC50 was 4.30.
In the case of `CC(C)C[C@H](NC(=O)OC(C)(C)C)C(=O)NC(C)C(=O)C(F)(F)F` (mixture of isomers) it was 4.40; in that of `C[C@H](NC(=O)[C@H](CCC(=O)OC(C)(C)C)NC(=O)OC(C)(C)C)C(=O)NCC(=O)C(F)(F)F`, 4.40.
In the case of `CC(C)C[C@H](NC(=O)OCc1ccccc1)C(=O)NC(Cc1ccccc1)C(=O)C(F)(F)F` (mixture of isomers) it was 4.82.

One may read the pIC50 as the negative decadic logarithm of the IC50, by convention in mol/L. Lower therefore signals a high IC50.
